rCAG RNA binder: binders of r(CAG) RNA repeats, primary screen, biochemical, fluorescence; r(CAG) RNA repeat, TO-PRO-1 dye displacement fluorescence; inhibition, % at 3 µM; 1.3% of 370,000 active;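 active = inhibition above the plate cutoff, the mean of all test compounds on that plate plus 3 SD, cut at about 35% in these data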;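 also: 0% = DMSO alone and 100% = 100 µM mitoxantrone as full dye displacement; higher means more dye released from RNA so lower well fluorescence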
TCR CD3 inh: inhibitors of human TCR-CD3 interaction, primary screen, biochemical, fluorescence, TAMRA-labeled TCR probe. T-cell receptor (TCR). inhibition, % at 9.4 µM. 0.37% of 360,000 active. AID 651800, 2012; in the data active = inhibition above about 19%;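 also: recombinant mutant TCR 2C K166C tagged with TAMRA read by polarization; 0% = receptor in buffer alone and 100% = receptor with positive control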
mABHD4 FP: ABHD4 inhibitors, primary screen, biochemical, fluorescence polarization, mouse; (Lyso)-N-acylphosphatidylethanolamine lipase (Mus musculus), Q8VD66; 0.54% of 370,000 active; inhibition, % at 8.92 µM; purified mABHD4, FP-Rh probe fluorescence polarization;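 active = inhibition exceeding the mean over every tested compound plus 3 SD, cut at about 30% in these data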;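 also: 0% = plate median of compound wells and 100% = S159A mutant with DMSO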
Target sequence (Q8VD66 whole entry, looked up): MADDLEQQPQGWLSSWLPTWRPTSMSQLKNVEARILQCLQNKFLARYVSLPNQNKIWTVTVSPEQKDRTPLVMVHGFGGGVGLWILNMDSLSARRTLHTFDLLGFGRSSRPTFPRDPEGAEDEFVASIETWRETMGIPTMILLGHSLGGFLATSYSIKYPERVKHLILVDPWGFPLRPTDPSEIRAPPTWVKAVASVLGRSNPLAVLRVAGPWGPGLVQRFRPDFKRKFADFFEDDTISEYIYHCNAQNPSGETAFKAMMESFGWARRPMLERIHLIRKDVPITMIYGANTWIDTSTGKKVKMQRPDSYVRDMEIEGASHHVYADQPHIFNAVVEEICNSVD
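system = mouse ABHD4 enzyme, wild type | medium = HEPES pH 7.0, NaCl, Pluronic buffer | also added = FP-Rh probe | incubation = Enzyme–compound pre-incubation 45 min, then probe 60 min, both 25 °C | technique = fluorescence polarization, excitation 525 nm, emission 598 nm, BODIPY TMR filters | controls = S159A mutant high control, sample median low control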
PRMT1 FP inh: PRMT1 methyltransferase inhibitors, primary screen, biochemical, fluorescence polarization | recombinant PRMT1, activity-based probe fluorescence polarization | inhibition, % at 2.79 µM | 1.3% of 370,000 active | AID 652257, 2013;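 active = inhibition above about 21% made by adding two undisclosed values, limit read from the data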
SIAE primary: human SIAE inhibitors, primary screen, biochemical, fluorescence polarization, FP-Rh probe, 1536-well HTS. Sialate O-acetylesterase (Homo sapiens), Q9HAT2. SIAE FP-Rh probe binding. inhibition, % at 9.66 µM. 0.69% of 370,000 active;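 active = inhibition above a cutoff: mean of compounds within the control limits plus 3 SD of those, cut at about 17% in these data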;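 also: 0% = plate median of compound wells and 100% = probe without SIAE protein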
PRMT1 confirm: PRMT1 methyltransferase inhibitors, confirmation, biochemical, fluorescence polarization, triplicate; shares compounds with PRMT1 FP inh; recombinant His-PRMT1, activity-based probe fluorescence polarization; inhibition, % at 2.79 µM; 42% of 3,300 active;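 active = mean inhibition across replicates above the hit cutoff derived for the earlier primary screen, cut at about 22% in these data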
Active calls of the source: *; x = no result given. Compounds with a hit are over-represented: about 3.3% of the library has one in this group of screens.

SMILES | rCAG RNA binder | TCR CD3 inh | mABHD4 FP | PRMT1 FP inh | SIAE primary | PRMT1 confirm
NS(=O)(=O)c1ccc(N/N=C/c2ccccc2C(=O)O)c([N+](=O)[O-])c1 | 5 | -2 | 8 | -1 | 9 | x
CCOc1ccccc1N(CC(=O)Nc1ccc(OC)c(OC)c1)S(=O)(=O)c1ccccc1 | -3 | -13 | 1 | 2 | 5 | x
Cn1sc2ccccc2c1=O | 2 | -6 | 13 | 71* | 11 | 77*
CN(Cc1c(F)cccc1Cl)C(=O)c1ccc(NC(=O)CC2SC(N3CCCC3)=NC2=O)cc1 (stereo unspecified) | -5 | 8 | -1 | 101* | 0 | 2
O=C(NC1CCCCN(Cc2cccc(F)c2)C1=O)c1cccc(F)c1 (stereo unspecified) | -3 | x | 0 | 3 | 3 | x
CCCOc1ccc(-c2nc(=S)[nH][nH]2)cc1 | 3 | -4 | 1 | 46* | -4 | 12
COc1ccc(NC(=O)NS(=O)(=O)c2ccc(C)cc2)cn1 | -299 | -4 | 11 | 105* | 2 | 10
CCC(CC)c1nnc(NC(=O)c2cc(C(=O)OC)cc([N+](=O)[O-])c2)s1 | 17 | -4 | -6 | 29* | -1 | 20
Cc1ccc(-c2cc(C(=O)Nc3cccnc3)c3ccccc3n2)o1 | 11 | 6 | 3 | 46* | -2 | 12
COc1ccc(Cc2c(-c3ccc(C#N)cc3)nc3c(Cl)cc(C(F)(F)F)cn23)c(C)c1 | 7 | 6 | 0 | -4 | 2 | x
Cc1ccc(CN[C@@H]2CC[C@@]34CCCN3C(=O)CCC[C@H]4C2)cc1 | x | x | 2 | -1 | -1 | x
Oc1ccc(Cl)cc1C=Nc1ccc2c3c(cccc13)CC2 | -16 | 15 | 20 | 39* | -1 | 13
CN(C)C(CNC(=O)c1cccc(S(=O)(=O)Nc2ccc(SC(F)F)cc2)c1)c1ccccc1 (stereo unspecified) | 20 | -9 | 1 | 44* | -4 | 62*
COc1ccc(/C=C2\Sc3ccc(C(=O)NCc4cccnc4)cc3N(C)C2=O)cc1OC | 6 | 3 | -2 | 32* | -2 | 9
O=c1[nH][nH]c2c1C(C1CCCCC1)OC(C1CCCCC1)C2 (stereo unspecified) | 8 | 2 | 9 | -1 | -10 | x
CCOC(=O)CC(=O)CSc1nc(-c2cccnc2)ccc1C#N | 8 | -6 | -1 | 56* | -16 | 6
COc1cc(C(=O)NC(CCSC)C(=O)OCC(=O)C(C)(C)C)cc(OC)c1OC (stereo unspecified) | -7 | -1 | -3 | -6 | -5 | x
COC(=O)C1CSC2c3ccccc3C(=O)N12 (stereo unspecified) | 5 | -7 | -9 | 32* | -3 | 21
CC(C)N(C)c1ncnc2c1ncn2[C@H]1CN(Cc2ccc(Cl)cc2)C[C@@H](CO)O1 | 0 | 4 | -1 | -3 | -2 | x
OC(c1ccccc1)(c1ccccc1)C1CCN(CCCOc2ccc(Cl)cc2)CC1 | x | x | 8 | 4 | 4 | x
CCN(CC)c1ccc(N=C2C=CC(=O)C=C2NC(C)=O)cc1 | 25 | 6 | -8 | 54* | -25 | 3
O=C(O)c1ccc(CNS(=O)(=O)c2ccc3ccccc3c2)cc1 | 0 | -2 | 3 | 5 | 5 | x
CCOc1ccc(C(=O)NC2C(=O)N3C(C(=O)O)=C(COC(C)=O)CSC23)cc1OCC (stereo unspecified) | 15 | 5 | 9 | 27* | -1 | 9
Cn1cccc1C(=O)OCC(=O)NCc1ccc2c(c1)OCO2 | 3 | 26* | 10 | 126* | 8 | 3
Cc1cc(NC(=O)CSc2nc3ccsc3c(=O)n2Cc2ccccn2)n[nH]1 | -2 | -2 | 7 | 18 | 12 | x
CCC(=O)OCCNc1cc(SCCC(=O)OC)c2nonc2c1[N+](=O)[O-] | 4 | 2 | 3 | 11 | -5 | x
Cc1ccccc1-c1nn[nH]n1 | 0 | -11 | -2 | 0 | 4 | x
N#Cc1ccsc1NC(=O)CSc1nncs1 | 11 | 1 | 15 | 26* | 7 | 24*
CCOc1ccc(/C=C/C(=O)c2ccccc2)cc1 | -4 | 3 | -1 | -2 | -7 | x
Cc1cc(C)nc(NS(=O)(=O)c2ccc(NS(=O)(=O)c3ccccc3)cc2)n1 | 2 | 1 | -8 | -1 | 6 | x

Compound activity: PubChem, The Scripps Research Institute Molecular Screening Center
